# Experimental data from ChEMBL document CHEMBL3785019, “Dihydropyrazole derivatives as telomerase inhibitors: Structure-based design, synthesis, SAR and anticancer evaluation in vitro and in vivo” (Eur J Med Chem, 2016).
# Tests used:
# [1] = Cytotoxicity against human MGC803 cells after 48 hrs by MTT assay; format: functional, cell-based, MGC-803
# Method in brief: (§1)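 Tumor cells in log phase in RPMI 1640 + 10% FBS, seeded at 3×10^4 cells mL-1 and incubated 24 h (37 °C, 5% CO2). Test samples added at pre-set concentrations (6 wells each), doxorubicin as reference; 48 h exposure. MTT (2.5 mg·mL-1 in PBS) added for 4 h, formazan dissolved in DMSO, A570 read.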
# [2] = biological target: Telomerase reverse transcriptase (Homo sapiens, UniProt O14746); assay: Inhibition of telomerase in human MGC-803 cells after 24 hrs by TRAP-PCR-ELISA assay; format: cell-based
# Method in brief: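 Cells lysed in RIPA on ice for 30 min; extract incubated with TRAP mix at 25 °C for 30 min, then 35 PCR cycles. Products hybridized to DIG probe, captured on streptavidin, detected with peroxidase anti-DIG at 490 nm; mean±SD.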
# [3] = tested on: HepG2; assay: Cytotoxicity against human HepG2 cells after 48 hrs by MTT assay; format: functional, cell-based; method in brief: as §1
# [4] = tested on: Bcap37; assay: Cytotoxicity against human Bcap37 cells after 48 hrs by MTT assay; format: functional, cell-based; method in brief: as §1
# [5] = Cytotoxicity against human PC3 cells after 48 hrs by MTT assay; format: functional, cell-based, PC-3; method in brief: as §1
# [6] = Homo sapiens, MGC-803, 48 h, read-out: IC50
# [7] = Homo sapiens, HepG2, 48 h, read-out: IC50
# [8] = Homo sapiens, Bcap37, 48 h, read-out: IC50
# [9] = Homo sapiens, PC-3, 48 h, read-out: IC50
# Sequence of Telomerase reverse transcriptase (O14746 whole entry): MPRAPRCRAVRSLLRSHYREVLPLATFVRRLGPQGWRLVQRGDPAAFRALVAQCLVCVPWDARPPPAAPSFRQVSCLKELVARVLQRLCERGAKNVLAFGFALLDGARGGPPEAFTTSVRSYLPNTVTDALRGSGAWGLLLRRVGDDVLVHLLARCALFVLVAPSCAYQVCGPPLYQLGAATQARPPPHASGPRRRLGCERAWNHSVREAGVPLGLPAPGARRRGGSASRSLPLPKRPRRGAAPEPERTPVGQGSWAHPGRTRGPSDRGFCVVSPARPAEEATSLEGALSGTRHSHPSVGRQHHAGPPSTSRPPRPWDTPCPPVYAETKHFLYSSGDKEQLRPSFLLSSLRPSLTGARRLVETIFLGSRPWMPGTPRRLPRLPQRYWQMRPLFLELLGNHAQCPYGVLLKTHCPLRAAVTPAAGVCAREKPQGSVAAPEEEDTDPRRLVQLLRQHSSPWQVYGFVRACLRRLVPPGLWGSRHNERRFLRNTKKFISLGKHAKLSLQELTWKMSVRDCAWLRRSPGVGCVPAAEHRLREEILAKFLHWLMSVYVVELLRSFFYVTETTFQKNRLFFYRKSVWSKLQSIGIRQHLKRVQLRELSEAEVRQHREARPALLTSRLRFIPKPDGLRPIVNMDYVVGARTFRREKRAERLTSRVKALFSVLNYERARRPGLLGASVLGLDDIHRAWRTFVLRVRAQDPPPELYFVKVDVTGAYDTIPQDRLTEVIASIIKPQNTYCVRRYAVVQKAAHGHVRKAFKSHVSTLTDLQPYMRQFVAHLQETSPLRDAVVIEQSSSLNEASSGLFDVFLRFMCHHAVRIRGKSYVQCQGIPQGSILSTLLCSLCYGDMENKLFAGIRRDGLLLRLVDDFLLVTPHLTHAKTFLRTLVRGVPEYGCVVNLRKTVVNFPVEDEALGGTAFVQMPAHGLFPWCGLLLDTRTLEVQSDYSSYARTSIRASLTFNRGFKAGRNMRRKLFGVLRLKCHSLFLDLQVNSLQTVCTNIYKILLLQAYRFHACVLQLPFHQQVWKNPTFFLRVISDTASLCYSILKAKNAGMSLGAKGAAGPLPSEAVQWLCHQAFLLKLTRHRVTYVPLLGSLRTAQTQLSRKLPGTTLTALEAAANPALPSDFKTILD
SMILES,IC50 [2] [µM],"IC50 [1, 6] [µM]","IC50 [3, 7] [µM]","IC50 [4, 8] [µM]","IC50 [5, 9] [µM]",IC50 ([3]; hepg2),IC50 ([1]; mgc-803),IC50 ([4]; bcap37),IC50 ([5]; pc-3)
CC1=NN(C(=O)CCc2ccccc2)C(c2ccccc2O)C1 (stereo not drawn),11,24.1,20.6,25.7,9.38,–,–,–,–
CCCCCCN(CCCCCC)CC(=O)N1N=C(c2cc3ccccc3oc2=O)CC1c1ccccc1C(F)(F)F (stereo not drawn),4.77,6.87,12,12.2,6.03,–,–,–,–
CCN(CC)CC(=O)N1N=C(c2cc3ccccc3oc2=O)CC1c1ccccc1 (stereo not drawn),5.57,8.52,11.4,3.5,6.41,–,–,–,–
CCC(=O)N1N=C(C)CC1c1cc(Br)cc(Br)c1O (stereo not drawn),18.1,38.6,41.4,40.1,28.6,–,–,–,–
CCC(=O)N1N=C(c2cc3ccccc3oc2=O)CC1c1ccccc1 (stereo not drawn),3.63,5.3,9.61,46.3,4.37,–,–,–,–
O=C(c1ccccc1Cl)N1N=C(c2cc3ccccc3oc2=O)CC1c1ccccc1 (stereo not drawn),13.1,6.64,5.44,9.3,6.37,–,–,–,–
CCCNCC(=O)N1N=C(c2cc3ccccc3oc2=O)CC1c1ccccc1 (stereo not drawn),9.32,4.88,10.8,25.2,7.27,–,–,–,–
CCNCC(=O)N1N=C(c2cc3ccccc3oc2=O)CC1c1ccccc1 (stereo not drawn),6.68,26.6,30.6,6.49,5.58,–,–,–,–
O=C(CN1CCSCC1)N1N=C(c2cc3ccccc3oc2=O)CC1c1ccccc1 (stereo not drawn),3.3,10.3,8.96,8.2,4,–,–,–,–
CC1=NN(C(=O)CN2CCCC2)C(c2ccccc2O)C1 (stereo not drawn),5.44,17.9,5.54,5.35,6.67,–,–,–,–
CC(=O)Oc1ccccc1C1CC(C)=NN1C(=O)CN1CCCC1 (stereo not drawn),6.3,6.51,5.09,5.21,6.21,–,–,–,–
CC1=NN(C(=O)COc2ccc(Cl)cc2)C(c2cc(Br)ccc2O)C1 (stereo not drawn),–,23.6,–,36.8,49,Not Active,–,–,–
CC1=NN(C(=O)c2ccc([N+](=O)[O-])cc2)C(c2ccccc2O)C1 (stereo not drawn),–,50,30.1,45.2,36.6,–,–,–,–
CC1=NN(C(=O)c2ccccc2Cl)C(c2ccccc2O)C1 (stereo not drawn),–,18.3,25.2,30.2,42.5,–,–,–,–
CC1=NN(C(=O)CN2CC(C)CC(C)C2)C(c2ccccc2O)C1 (stereo not drawn),–,30.7,51.9,20.9,36.4,–,–,–,–
CC1=NN(S(=O)(=O)c2ccc([N+](=O)[O-])cc2)C(c2cc(Br)cc(Br)c2O)C1 (stereo not drawn),–,40.1,–,–,50,Not Active,–,Not Active,–
CC1=NN(C(=O)CN2CCCC(C)C2)C(c2ccccc2O)C1 (stereo not drawn),–,42.9,17.9,35.6,35.5,–,–,–,–
CC1CCCN(CC(=O)N2N=C(c3cc4ccccc4oc3=O)CC2c2ccccc2)C1 (stereo not drawn),–,–,–,–,28.3,Not Active,Not Active,Not Active,–
CC1=NN(C(=O)CN2CCN(C)CC2)C(c2ccccc2O)C1 (stereo not drawn),2.1,7.85,–,6.21,11.8,Not Active,–,–,–
O=C(CN1CCOCC1)N1N=C(c2cc3ccccc3oc2=O)CC1c1ccccc1C(F)(F)F (stereo not drawn),3.03,10,21,14.2,12.1,–,–,–,–
CC(=O)Oc1ccccc1C1CC(C)=NN1C(=O)CN1CCC(C(C)=O)CC1 (stereo not drawn),3.54,4.12,7.8,20.1,6.8,–,–,–,–
O=C(c1ccccc1)N1N=C(c2cc3ccccc3oc2=O)CC1c1ccccc1 (stereo not drawn),8.74,12.7,36.6,32.2,5.87,–,–,–,–
CC1=NN(C(=O)CN2CCSCC2)C(c2ccccc2O)C1 (stereo not drawn),–,31.5,45.3,20.6,29.2,–,–,–,–
O=C(CN1CCC(c2ccccc2)CC1)N1N=C(c2cc3ccccc3oc2=O)CC1c1ccccc1 (stereo not drawn),35.7,–,–,–,–,Not Active,Not Active,Not Active,Not Active
CC1=NN(C(=O)CN2CCC(c3ccccc3)CC2)C(c2ccccc2O)C1 (stereo not drawn),–,12.3,23.3,33.7,20.4,–,–,–,–
CC1=NN(C(=O)CN2CCC(Cl)CC2)C(c2ccccc2O)C1 (stereo not drawn),–,30.3,42.1,28.6,34.8,–,–,–,–
O=C(CN1CCC(Cl)CC1)N1N=C(c2cc3ccccc3oc2=O)CC1c1ccccc1 (stereo not drawn),57.8,–,–,24.2,–,Not Active,Not Active,–,Not Active
CC1=NN(C(=O)COc2ccc(Cl)cc2)C(c2cc(Br)cc(Br)c2O)C1 (stereo not drawn),–,50,–,46.3,40.2,Not Active,–,–,–
CC1=NN(C(=O)c2ccc(C)cc2)C(c2cc(Br)cc(Br)c2O)C1 (stereo not drawn),–,56.5,–,–,41.2,Not Active,–,Not Active,–

# Continued by falling IC50 [2], values first:
IC50 [2] [µM],SMILES,"IC50 [1, 6] [µM]","IC50 [3, 7] [µM]","IC50 [4, 8] [µM]","IC50 [5, 9] [µM]",IC50 ([3]; hepg2),IC50 ([1]; mgc-803),IC50 ([4]; bcap37),IC50 ([5]; pc-3)
54.4,CC1=NN(C(=O)COc2ccc(Cl)cc2)C(c2ccccc2O)C1 (stereo not drawn),–,–,–,38.8,Not Active,Not Active,Not Active,–
41.2,CC1=NN(S(=O)(=O)c2ccc([N+](=O)[O-])cc2)C(c2cc(Cl)ccc2O)C1 (stereo not drawn),–,–,52.3,44.2,Not Active,Not Active,–,–
31.3,O=c1oc2ccccc2cc1C1=NN(S(=O)(=O)c2ccc([N+](=O)[O-])cc2)C(c2ccccc2)C1 (stereo not drawn),41.2,–,37,46.6,Not Active,–,–,–
31.2,NC(=O)C1CCN(CC(=O)N2N=C(c3cc4ccccc4oc3=O)CC2c2ccccc2)CC1 (stereo not drawn),21.5,19.3,18.5,8.31,–,–,–,–
22.3,COc1ccc(NCC(=O)N2N=C(C)CC2c2ccccc2O)cc1 (stereo not drawn),9.87,39.1,45.5,51.6,–,–,–,–
14.2,COc1ccccc1C1CC(C)=NN1C(=O)CN(C(C)C)C(C)C (stereo not drawn),21.5,8.4,34.2,5.2,–,–,–,–
11.8,C=CCN(CC=C)CC(=O)N1N=C(C)CC1c1cc(Br)ccc1O (stereo not drawn),10.2,7.87,4.95,3.09,–,–,–,–
11,COc1ccccc1C1CC(C)=NN1C(=O)C[N+]1(C)CCCC1 (stereo not drawn),12.2,32.2,9.98,11.2,–,–,–,–
9.94,CCCN(CCC)CC(=O)N1N=C(C)CC1c1cc(Br)ccc1O (stereo not drawn),20.2,9.81,15.3,19,–,–,–,–
8.4,COc1ccccc1C1CC(C)=NN1C(=O)CN1CCC(OC)CC1 (stereo not drawn),9.55,22,18.8,27.2,–,–,–,–
6.77,CC1=NN(C(=O)CN2CCN(C(=O)OC(C)(C)C)CC2)C(c2ccccc2O)C1 (stereo not drawn),17.6,5,6.74,3.44,–,–,–,–
6.2,CC(=O)Oc1ccccc1C1CC(C)=NN1C(=O)CN1CCCCC1C (stereo not drawn),5.14,–,17.9,11.1,Not Active,–,–,–
3.68,CC1=NN(C(=O)CCl)C(c2cc(Br)cc(Br)c2O)C1 (stereo not drawn),4.91,3.35,51.1,5.82,–,–,–,–
3.52,CC(C)NCC(=O)N1N=C(c2cc3ccccc3oc2=O)CC1c1ccccc1 (stereo not drawn),10.3,6,2.21,1.87,–,–,–,–
3.44,CC[N+](C)(CC)CC(=O)N1N=C(C)CC1c1ccccc1OC (stereo not drawn),3.32,3.67,5.15,4.17,–,–,–,–
3.17,CC1=NN(C(=O)CCl)C(c2cc(Br)ccc2O)C1 (stereo not drawn),13.5,16.3,32.3,8.89,–,–,–,–
3.17,CC(C)CNCC(=O)N1N=C(c2cc3ccccc3oc2=O)CC1c1ccccc1 (stereo not drawn),29.7,9.97,6.3,1.92,–,–,–,–
3.15,CNCC(=O)N1N=C(c2cc3ccccc3oc2=O)CC1c1ccccc1 (stereo not drawn),12.8,24,4.22,2.3,–,–,–,–
2.12,CC(=O)Oc1ccccc1C1CC(C)=NN1C(=O)CN1CCCCC1 (stereo not drawn),4.89,19,12.8,4.07,–,–,–,–
